# In ChEMBL document CHEMBL1144006, “Phenylalanine-containing hydroxamic acids as selective inhibitors of class IIb histone deacetylases (HDACs)” (Bioorg Med Chem, 2008):
# pIC50: −log10 of the molar value. Non-standard residues stand in square brackets, D forms with d. Residues, ends and D or L forms follow the SMILES beside them. *: point of attachment. Asu = N[C@@H](CCCCCC(=O)O)C(=O)O; Aib = CC(C)(N)C(=O)O; NHOH = ON*
# Legend:
# Histone deacetylase 1 [1] = molecular target: T1, Histone deacetylase 1 (Rattus norvegicus, UniProt Q4QQW4); test: Inhibition of HDAC1 in rat liver extract
# [2] = Inhibition of HDAC6 in rat liver extract
# Histone deacetylase 1 [3] = molecular target: Histone deacetylase 1 (Homo sapiens, UniProt Q13547); test: Inhibition of FLAG-tagged HDAC1 expressed in human 293T cells; format: cell-based
# In short: (§1)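 FLAG-HDAC1 or FLAG-HDAC6 was immunoprecipitated with M2 agarose from lysates of overexpressing 293T cells, washed in enzyme buffer and diluted 1:10. Bead suspension, inhibitor and unselective fluorogenic substrate ZMAL were incubated at 37 C for 180 min. The reaction was stopped with TSA/borate pH 9.5/NDA and read at ex 330/em 390 nm. IC50 came from a dilution series against 0% and 100% (TSA) inhibition standards. Selectivity is the ratio of HDAC1 to HDAC6 IC50.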
# [4] = molecular target: T2, Protein deacetylase HDAC6 (Homo sapiens, UniProt Q9UBN7); test: Inhibition of FLAG-tagged HDAC6 expressed in human 293T cells; format: cell-based
# T2 sequence (Q9UBN7 whole entry): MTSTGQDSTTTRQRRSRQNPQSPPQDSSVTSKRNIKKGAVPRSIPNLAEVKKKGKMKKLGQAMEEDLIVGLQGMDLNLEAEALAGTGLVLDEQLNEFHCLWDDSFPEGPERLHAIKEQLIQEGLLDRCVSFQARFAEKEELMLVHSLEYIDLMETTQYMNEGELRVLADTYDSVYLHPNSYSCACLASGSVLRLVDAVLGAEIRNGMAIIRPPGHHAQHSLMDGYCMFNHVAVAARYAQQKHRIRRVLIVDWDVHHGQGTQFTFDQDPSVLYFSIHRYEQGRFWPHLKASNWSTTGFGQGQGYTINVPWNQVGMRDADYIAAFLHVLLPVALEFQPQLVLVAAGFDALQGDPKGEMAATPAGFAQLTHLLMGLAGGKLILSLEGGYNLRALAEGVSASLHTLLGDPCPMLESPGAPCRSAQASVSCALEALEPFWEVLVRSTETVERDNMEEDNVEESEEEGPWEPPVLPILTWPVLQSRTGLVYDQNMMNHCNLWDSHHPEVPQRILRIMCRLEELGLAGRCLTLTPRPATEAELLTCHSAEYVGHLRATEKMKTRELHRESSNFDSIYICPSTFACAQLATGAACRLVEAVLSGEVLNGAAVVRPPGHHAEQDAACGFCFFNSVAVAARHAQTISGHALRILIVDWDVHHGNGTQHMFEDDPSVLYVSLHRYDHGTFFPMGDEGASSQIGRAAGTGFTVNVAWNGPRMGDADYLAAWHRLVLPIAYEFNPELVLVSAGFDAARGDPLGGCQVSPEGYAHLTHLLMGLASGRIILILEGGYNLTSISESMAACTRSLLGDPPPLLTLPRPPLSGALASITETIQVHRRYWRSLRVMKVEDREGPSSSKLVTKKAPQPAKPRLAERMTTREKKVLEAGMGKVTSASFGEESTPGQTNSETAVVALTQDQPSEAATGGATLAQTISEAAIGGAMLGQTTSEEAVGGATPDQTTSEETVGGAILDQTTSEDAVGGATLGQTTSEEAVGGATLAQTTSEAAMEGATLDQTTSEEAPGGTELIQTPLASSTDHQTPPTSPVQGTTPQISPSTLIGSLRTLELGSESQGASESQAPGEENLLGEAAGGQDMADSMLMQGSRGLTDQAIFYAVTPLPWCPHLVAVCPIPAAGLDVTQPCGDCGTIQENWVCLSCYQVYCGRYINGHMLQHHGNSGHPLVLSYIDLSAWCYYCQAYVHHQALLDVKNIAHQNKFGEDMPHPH
# Rattus norvegicus = organism: Rattus norvegicus; test: Selectivity for rat liver HDAC6 over rat liver HDAC1
# Homo sapiens = organism: Homo sapiens; test: Selectivity for human FLAG-tagged HDAC6 over human FLAG-tagged HDAC1; in short: as §1
# MCF7 = test: Cytotoxicity against human MCF7 cells after 48 hrs by One aqueous proliferation assay; format: functional, cell-based; details: MCF7, 48 h
# In short: (§2)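 Cells seeded at 5000 per well, with compound or DMSO vehicle added 24 h after seeding. Incubated 48 h at 37 C, three replicates per concentration. Growth was read by MTS absorbance at 490 nm. GI50 is the concentration reducing cell number by 50% versus control.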
# SQ20B = test: Cytotoxicity against human SQ20B cells after 48 hrs by One aqueous proliferation assay; format: functional, cell-based; in short: as §2
# HeLa = test: Cytotoxicity against human HeLa cells after 48 hrs by One aqueous proliferation assay; format: functional, cell-based; in short: as §2
# Jurkat = test: Cytotoxicity against human Jurkat cells after 48 hrs by One aqueous proliferation assay; format: functional, cell-based; in short: as §2
# MCF-10A = test: Cytotoxicity against human MCF10A cells after 48 hrs by One aqueous proliferation assay; format: functional, cell-based; in short: as §2
# PC-3 = test: Cytotoxicity against human PC3 cells after 48 hrs by One aqueous proliferation assay; format: functional, cell-based; details: PC-3, 48 h; in short: as §2
# Histone deacetylase 1 [5] = molecular target: T1, Histone deacetylase 1; test: Inhibition of HDAC1 in rat liver extract by trypsin assay
# In short: (§3)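 Same rat liver extract and the subtype-selective substrates (Z-(propionyl)Lys-AMC for HDAC1, Boc(Ac)Lys-(F3-AMC) for HDAC6), incubated with inhibitor at 37 C. After incubation the reaction was developed with trypsin instead of NDA. IC50 was taken from a dilution series against 0% and 100% (TSA) inhibition standards.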
# [6] = Inhibition of HDAC6 in rat liver extract by trypsin assay; in short: as §3
# Sequence of Histone deacetylase 1 (Homo sapiens, UniProt Q13547) (Q13547 whole entry): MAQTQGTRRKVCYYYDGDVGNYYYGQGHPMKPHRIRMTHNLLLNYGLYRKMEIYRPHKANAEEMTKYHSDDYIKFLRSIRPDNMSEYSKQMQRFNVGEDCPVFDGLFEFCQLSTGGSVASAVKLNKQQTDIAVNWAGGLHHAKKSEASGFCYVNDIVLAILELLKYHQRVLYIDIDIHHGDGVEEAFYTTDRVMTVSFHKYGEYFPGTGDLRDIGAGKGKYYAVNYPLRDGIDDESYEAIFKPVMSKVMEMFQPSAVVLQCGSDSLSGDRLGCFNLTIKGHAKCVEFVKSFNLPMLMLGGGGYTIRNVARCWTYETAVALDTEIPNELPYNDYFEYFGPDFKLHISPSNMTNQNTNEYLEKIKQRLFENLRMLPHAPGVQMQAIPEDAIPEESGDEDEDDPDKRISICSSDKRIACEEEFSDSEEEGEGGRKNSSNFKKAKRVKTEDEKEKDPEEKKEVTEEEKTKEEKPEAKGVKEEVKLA
# T1 sequence (Q4QQW4 whole entry): as the sequence (Q13547 whole entry) above, with R8K, D399E, E424D, L481M counted along it
SMILES,pIC50 (Histone deacetylase 1 [1]),pIC50 [2],pIC50 (Histone deacetylase 1 [3]),pIC50 [4],Ratio IC50 (Rattus norvegicus),Ratio IC50 (Homo sapiens),pIC50 (MCF7),pIC50 (SQ20B),pIC50 (HeLa),pIC50 (Jurkat),pIC50 (MCF-10A),pIC50 (PC-3),pIC50 (Histone deacetylase 1 [5]),pIC50 [6]
COC(=O)[C@H](Cc1ccc(-c2ccoc2)cc1)NC(=O)CCCCCCCC(=O)NO,5.52,6.17,4.99,5.98,4.46,9.81,4.49,4.46,4.68,5.40,4.36,5.00,–,–
COC(=O)[C@H](Cc1ccc(-c2ccsc2)cc1)NC(=O)CCCCCCC(=O)NO,6.23,6.30,5.48,5.40,1.18,0.83,5.82,–,–,–,–,–,–,–
COC(=O)[C@H](Cc1ccc(-c2ccc(-c3ccccc3)cc2)cc1)NC(=O)CCCCCCCC(=O)NO,5.06,5.17,4.42,4.83,1.3,2.6,5.42,–,–,–,–,–,–,–
COC(=O)[C@H](Cc1ccc(-c2ccsc2)cc1)NC(=O)CCCCCCCC(=O)NO,5.52,6.09,4.72,5.75,3.72,10.8,4.77,4.43,5.00,5.55,4.49,5.00,–,–
COC(=O)[C@H](Cc1ccc(Br)cc1)NC(=O)CCCCCCC(=O)NO,5.50,5.30,4.64,–,0.64,13.5,4.66,4.60,4.82,5.52,< 4.30,< 4.30,–,–
COC(=O)[C@H](Cc1ccc(-c2ccco2)cc1)NC(=O)CCCCCCC(=O)NO,5.12,5.17,5.58,5.35,1.11,0.58,5.82,–,–,–,–,–,–,–
COC(=O)[C@H](Cc1ccc(-c2ccoc2)cc1)NC(=O)CCCCCCC(=O)NO,5.50,5.65,5.20,5.95,1.41,5.62,5.82,–,–,–,–,–,–,–
COC(=O)[C@H](Cc1ccc(-c2ccc3ccccc3c2)cc1)NC(=O)CCCCCCCC(=O)NO,–,–,4.98,5.55,1.38,3.7,5.40,–,–,–,–,–,5.28,5.42
COC(=O)[C@H](Cc1ccc(-c2ccccc2)cc1)NC(=O)CCCCCCC(=O)NO,6.36,6.24,5.91,5.98,0.76,1.16,5.30,–,–,–,–,–,–,–
COC(=O)[C@H](Cc1ccc(-c2ccccc2)cc1)NC(=O)CCCCCCCC(=O)NO,5.77,5.21,5.02,5.63,0.28,4.09,4.68,4.48,5.15,5.57,4.38,5.00,–,–
COC(=O)[C@H](Cc1ccc(Br)cc1)NC(=O)CCCCCCCC(=O)NO,5.68,6.17,4.55,5.33,3.1,6.09,6.05,–,–,–,–,–,–,–
COC(=O)[C@H](Cc1ccc(-c2ccc3ccccc3c2)cc1)NC(=O)CCCCCCC(=O)NO,6.20,6.04,5.53,5.93,0.69,2.55,5.72,–,–,–,–,–,–,–
COC(=O)[C@H](Cc1ccc(-c2ccco2)cc1)NC(=O)CCCCCCCC(=O)NO,5.61,6.33,5.01,5.63,5.19,4.19,4.74,–,–,–,–,–,–,–
CN(C)c1ccc(C(=O)NCCCCCCC(=O)NO)cc1,6.62,7.10,5.53,6.12,3,3.95,–,–,–,–,–,–,–,–
COC(=O)[C@H](Cc1ccc(-c2ccc(-c3ccccc3)cc2)cc1)NC(=O)CCCCCCC(=O)NO,6.89,6.11,6.02,6.16,0.17,1.39,6.10,–,–,–,–,–,–,–
CC1(C)NC(=O)[C@H](CCCCCC(=O)NO)NC(=O)[C@H]2CCCN2C(=O)[C@H](Cc2ccccc2)NC1=O (cyclo([Aib]F[dP][Asu](NHOH))),7.68,6.64,9.40,7.40,0.09,0.01,–,–,–,–,–,–,–,–
COC(=O)[C@H](Cc1ccc(-c2cccs2)cc1)NC(=O)CCCCCCC(=O)NO,6.24,6.24,5.29,5.00,0.98,0.51,5.40,5.22,5.52,6.40,5.10,5.74,–,–
COC(=O)[C@H](Cc1ccc(-c2cccs2)cc1)NC(=O)CCCCCCCC(=O)NO,5.59,6.08,4.78,5.39,3.04,4.1,5.40,–,–,–,–,–,–,–
